According to ChEMBL document CHEMBL1137725, “11C-labelled PIB analogues as potential tracer agents for in vivo imaging of amyloid beta in Alzheimer's disease” (Eur J Med Chem, 2009):
The source made the active and inactive calls. The calls are words filed in the database; no cut-off is given here.

Key:
[1] = target: T1, Amyloid-beta precursor protein (Homo sapiens, UniProt P05067); test: Binding affinity to fibrillar beta-amyloid plaques in cortex of patient with Alzheimer's disease at 1 uM by fluorescence microscopy
Method in brief: (§1)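 Paraffin 8 µm sagittal sections of transgenic APP (London mutation) mouse brain or post-mortem human AD brain; xylol and graded-ethanol deparaffinization, then 1 h incubation with cold compound; tap-water rinse, Mowiol-DABCO mounting. Fluorescence microscopy with UV filter set (excitation 355–425 nm, emission 470 nm longpass). Neighbouring sections immunostained with pan Aβ or AβN25 antibody to check co-localization.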

[2] = target: T1, Amyloid-beta precursor protein; test: Binding affinity to beta-amyloid plaques in cortex of patient with Alzheimer's disease at 1 uM by fluorescence microscopy; method in brief: as §1
[3] = target: T1, Amyloid-beta precursor protein; test: Binding affinity to beta-amyloid plaques in subiculum of transgenic mouse overexpressing human APP at 1 uM by fluorescence microscopy; format: tissue-based; method in brief: as §1
[4] = target: T1, Amyloid-beta precursor protein; test: Displacement of [125I]IMPY from beta-amyloid plaques in brain homogenate of patient with Alzheimer's disease by gamma counting; format: tissue-based
Method in brief: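 Gray-matter homogenates of post-mortem AD cortex in PBS pH 7.4, about 100 mg wet tissue/ml. Incubated 2 h at 37 °C, then GF/B vacuum filtration, two PBS washes, gamma counting. Ki from non-linear regression using Ki = IC50/(1+L/Kd).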

[5] = target: T1, Amyloid-beta precursor protein; test: Binding affinity to vascular beta-amyloid plaques in vibratome section of transgenic mouse cortex overexpressing human APP at 1 uM by fluorescence microscopy
Method in brief: (§2)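 Vibratome sections of transgenic APP (London mutation) mouse brain cortex incubated with cold compound. Fluorescence microscopy with UV filter set (excitation 355–425 nm, emission 470 nm longpass). For co-localization, one section was incubated first with AβN25 antibody and then with compound.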

[6] = target: T1, Amyloid-beta precursor protein; test: Binding affinity to vascular beta-amyloid plaques in vibratome section of transgenic mouse overexpressing human APP at 0.1 uM by fluorescence microscopy; settings: 1 uM, in the assay text read “at 1 uM” for “at 0.1 uM”; method in brief: as §2
[7] = tested on: Blood; test: Biodistribution in NMRI mouse blood at 37 MBq/mL, iv after 60 mins postinjection by gamma counting; format: ADME, organism-based; settings: in vivo, 1 h
Method in brief: (§3)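 Normal mice given the 11C tracer i.v.; killed by decapitation at 2 or 60 min p.i. (n = 4 per time point). Blood collected in tared tube and weighed; organs dissected and weighed, then gamma-counted. Counts background-corrected and expressed as %ID per organ or %ID/g tissue.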

[8] = tested on: Liver; test: Biodistribution in NMRI mouse liver at 37 MBq/mL, iv after 2 mins postinjection assessed per gram of tissue by gamma counting; format: ADME, organism-based; settings: in vivo; method in brief: as §3
[9] = Biodistribution in NMRI mouse cerebrum at 37 MBq/mL, iv after 60 mins postinjection by gamma counting; format: ADME, organism-based; settings: in vivo, 1 h; method in brief: as §3
[10] = tested on: Blood; test: Biodistribution in NMRI mouse blood at 37 MBq/mL, iv after 2 mins postinjection assessed per gram of tissue by gamma counting; format: ADME, organism-based; settings: in vivo; method in brief: as §3
[11] = Biodistribution in NMRI mouse urine at 37 MBq/mL, iv after 60 mins postinjection by gamma counting; format: ADME, organism-based; settings: in vivo, 1 h; method in brief: as §3
[12] = Biodistribution in NMRI mouse urine at 37 MBq/mL, iv after 2 mins postinjection by gamma counting; format: ADME, organism-based; settings: in vivo; method in brief: as §3
[13] = Biodistribution in NMRI mouse cerebrum at 37 MBq/mL, iv after 2 mins postinjection assessed per gram of tissue by gamma counting; format: ADME, organism-based; settings: in vivo; method in brief: as §3
[14] = tested on: Intestine; test: Biodistribution in NMRI mouse intestine at 37 MBq/mL, iv after 60 mins postinjection by gamma counting; format: ADME, organism-based; settings: in vivo, 1 h; method in brief: as §3
[15] = tested on: Kidney; test: Biodistribution in NMRI mouse kidney at 37 MBq/mL, iv after 2 mins postinjection by gamma counting; format: ADME, organism-based; settings: in vivo; method in brief: as §3
[16] = tested on: Cerebellum; test: Biodistribution in NMRI mouse cerebellum at 37 MBq/mL, iv after 60 mins postinjection by gamma counting; format: ADME, organism-based; settings: in vivo, 1 h; method in brief: as §3
[17] = tested on: Cerebellum; test: Biodistribution in NMRI mouse cerebellum at 37 MBq/mL, iv after 60 mins postinjection assessed per gram of tissue by gamma counting; format: ADME, organism-based; settings: in vivo, 1 h; method in brief: as §3
[18] = tested on: Blood; test: Biodistribution in NMRI mouse blood at 37 MBq/mL, iv after 60 mins postinjection assessed per gram of tissue by gamma counting; format: ADME, organism-based; settings: in vivo, 1 h; method in brief: as §3
[19] = Biodistribution in NMRI mouse cerebrum at 37 MBq/mL, iv after 60 mins postinjection assessed per gram of tissue by gamma counting; format: ADME, organism-based; settings: in vivo, 1 h; method in brief: as §3
[20] = tested on: Liver; test: Biodistribution in NMRI mouse liver at 37 MBq/mL, iv after 2 mins postinjection by gamma counting; format: ADME, organism-based; settings: in vivo; method in brief: as §3
[21] = tested on: Liver; test: Biodistribution in NMRI mouse liver at 37 MBq/mL, iv after 60 mins postinjection assessed per gram of tissue by gamma counting; format: ADME, organism-based; settings: in vivo, 1 h; method in brief: as §3
[22] = tested on: Kidney; test: Biodistribution in NMRI mouse kidney at 37 MBq/mL, iv after 2 mins postinjection assessed per gram of tissue by gamma counting; format: ADME, organism-based; settings: in vivo; method in brief: as §3
[23] = Biodistribution in NMRI mouse cerebrum at 37 MBq/mL, iv after 2 mins postinjection by gamma counting; format: ADME, organism-based; settings: in vivo; method in brief: as §3
[24] = tested on: Kidney; test: Biodistribution in NMRI mouse kidney at 37 MBq/mL, iv after 60 mins postinjection assessed per gram of tissue by gamma counting; format: ADME, organism-based; settings: in vivo, 1 h; method in brief: as §3
[25] = tested on: Cerebellum; test: Biodistribution in NMRI mouse cerebellum at 37 MBq/mL, iv after 2 mins postinjection by gamma counting; format: ADME, organism-based; settings: in vivo; method in brief: as §3
[26] = tested on: Blood; test: Biodistribution in NMRI mouse blood at 37 MBq/mL, iv after 2 mins postinjection by gamma counting; format: ADME, organism-based; settings: in vivo; method in brief: as §3
[27] = tested on: Cerebellum; test: Biodistribution in NMRI mouse cerebellum at 37 MBq/mL, iv after 2 mins postinjection assessed per gram of tissue by gamma counting; format: ADME, organism-based; settings: in vivo; method in brief: as §3
[28] = tested on: Liver; test: Biodistribution in NMRI mouse liver at 37 MBq/mL, iv after 60 mins postinjection by gamma counting; format: ADME, organism-based; settings: in vivo, 1 h; method in brief: as §3
[29] = tested on: Intestine; test: Biodistribution in NMRI mouse intestine at 37 MBq/mL, iv after 2 mins postinjection by gamma counting; format: ADME, organism-based; settings: in vivo; method in brief: as §3
[30] = tested on: Kidney; test: Biodistribution in NMRI mouse kidney at 37 MBq/mL, iv after 60 mins postinjection by gamma counting; format: ADME, organism-based; settings: in vivo, 1 h; method in brief: as §3
[31] = Biodistribution in NMRI mouse hepatobiliary system at 37 MBq/mL, iv after 60 mins postinjection by gamma counting; format: ADME, organism-based; settings: in vivo, 1 h; method in brief: as §3
[32] = Partition coefficient, log P in Octanol and 0.025 M phosphate buffer at pH7.4 by gamma counter; format: physicochemical; settings: octanol/0.025 M phosphate buffer, pH 7.4
Method in brief: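 HPLC-purified 11C tracer added to 1-octanol and 2 ml 0.025 M phosphate buffer pH 7.4. Vortexed 3 min at room temperature, centrifuged 2700 g for 10 min. Aliquots of each phase weighed and gamma-counted; P = (cpm/ml octanol)/(cpm/ml buffer). Triplicate.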

[33] = tested on: Blood; test: Blood clearance in NMRI mouse assessed ratio of %ID in blood after 2 mins to %ID in blood after 60 mins at 37 MBq/mL, iv; format: ADME, tissue-based
Method in brief: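 Normal mice given i.v. 11C tracer; blood collected at 2 and 60 min p.i. (n = 4 per time point), weighed and gamma-counted. Clearance expressed as the ratio of %ID/g blood at 2 min to %ID/g blood at 60 min.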

[34] = target: T1, Amyloid-beta precursor protein; test: Binding affinity to core beta-amyloid plaques in vibratome section of transgenic mouse overexpressing human APP at 1 uM by fluorescence microscopy; method in brief: as §2

T1 sequence (P05067 whole entry): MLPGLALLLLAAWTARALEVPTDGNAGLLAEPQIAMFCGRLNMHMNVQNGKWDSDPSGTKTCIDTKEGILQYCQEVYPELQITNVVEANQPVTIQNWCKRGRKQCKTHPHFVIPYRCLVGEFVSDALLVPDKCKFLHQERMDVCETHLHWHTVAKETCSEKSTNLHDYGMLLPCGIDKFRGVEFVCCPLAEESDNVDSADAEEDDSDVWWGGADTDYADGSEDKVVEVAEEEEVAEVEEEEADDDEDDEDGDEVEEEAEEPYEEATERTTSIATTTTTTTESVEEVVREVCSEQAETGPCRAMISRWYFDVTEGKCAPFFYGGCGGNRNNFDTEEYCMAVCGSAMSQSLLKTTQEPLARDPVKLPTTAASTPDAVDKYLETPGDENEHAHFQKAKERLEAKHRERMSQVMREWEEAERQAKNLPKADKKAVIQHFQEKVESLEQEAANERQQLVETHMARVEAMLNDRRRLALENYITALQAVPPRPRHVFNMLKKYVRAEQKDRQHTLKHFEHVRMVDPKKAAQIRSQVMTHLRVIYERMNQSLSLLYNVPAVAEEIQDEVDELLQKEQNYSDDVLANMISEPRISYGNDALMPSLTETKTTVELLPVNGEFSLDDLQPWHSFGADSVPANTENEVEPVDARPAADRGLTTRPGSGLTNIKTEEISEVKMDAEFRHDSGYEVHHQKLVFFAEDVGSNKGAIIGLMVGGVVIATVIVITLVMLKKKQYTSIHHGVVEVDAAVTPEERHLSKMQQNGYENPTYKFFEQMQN

| Structure (SMILES) | Drug uptake [7] [%ID] | Drug uptake [8] [% ID/g] | Drug uptake [9] [%ID] | Drug uptake [10] [% ID/g] | Drug uptake [11] [%ID] | Drug uptake [12] [%ID] | Drug uptake [13] [% ID/g] | Drug uptake [14] [%ID] | Drug uptake [15] [%ID] | Drug uptake [16] [%ID] | Drug uptake [17] [% ID/g] | Drug uptake [18] [% ID/g] | Drug uptake [19] [% ID/g] | Drug uptake [20] [%ID] | Drug uptake [21] [% ID/g] | Drug uptake [22] [% ID/g] | Drug uptake [23] [%ID] | Drug uptake [24] [% ID/g] | Drug uptake [25] [%ID] | Drug uptake [26] [%ID] | further results |
| --- | --- | --- | --- | --- | --- | --- | --- | --- | --- | --- | --- | --- | --- | --- | --- | --- | --- | --- | --- | --- | --- |
| CNc1ccc(-c2nc3c(O)cccc3s2)cc1 | – | – | – | – | – | – | – | – | – | – | – | – | – | – | – | – | – | – | – | – | Activity [1]: Active; Activity [2]: Active; Activity [3]: Active; Ki [4]: 18.8 nM |
| CNc1ccc(-c2nc3cccc(O)c3s2)cc1 | – | – | – | – | – | – | – | – | – | – | – | – | – | – | – | – | – | – | – | – | Activity [1]: Active; Activity [2]: Active; Activity [5]: Active; Activity [3]: Active; Activity [6]: Active; Ki [4]: 11.2 nM |
| CNc1ccc(-c2nc3ccc(O)cc3s2)cc1 [PITTSBURGH COMPOUND B UNLABELLED] | 2.7 | 7.9 | 0.2 | 3.1 | 24.4 | 0.2 | 3.6 | 42.5 | 10.3 | 0 | 0.3 | 1.1 | 0.6 | 15.6 | 5 | 19.9 | 1.1 | 9.1 | 0.2 | 7.9 | Drug uptake [27]: 1.6 % ID/g; Drug uptake [28]: 9.8 %ID; Drug uptake [29]: 12 %ID; Drug uptake [30]: 4.8 %ID |
| [11CH3]Nc1ccc(-c2nc3cc(O)ccc3s2)cc1 | 0.5 | 12.1 | 0.03 | 2.5 | 14.6 | 0.35 | 4.3 | 73.7 | 8.1 | 0.01 | 0.08 | 0.21 | 0.09 | 25.8 | 2.2 | 14.2 | 1.3 | 1.2 | 0.57 | 6 | Drug uptake [31]: 78 %ID; Drug uptake [27]: 4.4 % ID/g; Drug uptake [28]: 4.2 %ID; logD [32]: 2.48; Drug uptake [29]: 12.9 %ID; Drug uptake [30]: 0.7 %ID |
| [11CH3]Nc1ccc(-c2nc3cccc(O)c3s2)cc1 | 1.2 | 14.5 | 0.05 | 4.6 | 24.8 | 0.58 | 2.6 | 54.7 | 9 | 0.01 | 0.1 | 0.57 | 0.16 | 27.8 | 4 | 16.9 | 0.83 | 4.8 | 0.22 | 9.8 | Ratio [33]: 12; Drug uptake [27]: 2.8 % ID/g; Drug uptake [28]: 7.1 %ID; logD [32]: 2.45; Drug uptake [29]: 9.4 %ID; Drug uptake [30]: 2.5 %ID |
| [11CH3]Nc1ccc(-c2nc3c(O)cccc3s2)cc1 | 2.3 | 11.1 | 0.1 | 6.5 | 22.7 | 0.2 | 3.8 | 52.3 | 10.6 | 0 | 0.6 | 1 | 0.3 | 21.2 | 3.7 | 19.4 | 1.2 | 1.2 | 0.2 | 13.8 | Ratio [33]: 6; Drug uptake [31]: 59 %ID; Drug uptake [27]: 2.7 % ID/g; Drug uptake [28]: 6.4 %ID; logD [32]: 3.18; Drug uptake [29]: 12 %ID; Drug uptake [30]: 0.6 %ID |
| CNc1ccc(-c2nc3cc(O)ccc3s2)cc1 | – | – | – | – | – | – | – | – | – | – | – | – | – | – | – | – | – | – | – | – | Activity [1]: Active; Activity [2]: Active; Activity [5]: Active; Activity [3]: Active; Activity [6]: Active; Ki [4]: 11.5 nM; Activity [34]: Active |
